Assay [1] concerns the target T1, Toll-like receptor 4 (Mus musculus) (UniProt Q9QUK6).
T1 sequence (whole entry): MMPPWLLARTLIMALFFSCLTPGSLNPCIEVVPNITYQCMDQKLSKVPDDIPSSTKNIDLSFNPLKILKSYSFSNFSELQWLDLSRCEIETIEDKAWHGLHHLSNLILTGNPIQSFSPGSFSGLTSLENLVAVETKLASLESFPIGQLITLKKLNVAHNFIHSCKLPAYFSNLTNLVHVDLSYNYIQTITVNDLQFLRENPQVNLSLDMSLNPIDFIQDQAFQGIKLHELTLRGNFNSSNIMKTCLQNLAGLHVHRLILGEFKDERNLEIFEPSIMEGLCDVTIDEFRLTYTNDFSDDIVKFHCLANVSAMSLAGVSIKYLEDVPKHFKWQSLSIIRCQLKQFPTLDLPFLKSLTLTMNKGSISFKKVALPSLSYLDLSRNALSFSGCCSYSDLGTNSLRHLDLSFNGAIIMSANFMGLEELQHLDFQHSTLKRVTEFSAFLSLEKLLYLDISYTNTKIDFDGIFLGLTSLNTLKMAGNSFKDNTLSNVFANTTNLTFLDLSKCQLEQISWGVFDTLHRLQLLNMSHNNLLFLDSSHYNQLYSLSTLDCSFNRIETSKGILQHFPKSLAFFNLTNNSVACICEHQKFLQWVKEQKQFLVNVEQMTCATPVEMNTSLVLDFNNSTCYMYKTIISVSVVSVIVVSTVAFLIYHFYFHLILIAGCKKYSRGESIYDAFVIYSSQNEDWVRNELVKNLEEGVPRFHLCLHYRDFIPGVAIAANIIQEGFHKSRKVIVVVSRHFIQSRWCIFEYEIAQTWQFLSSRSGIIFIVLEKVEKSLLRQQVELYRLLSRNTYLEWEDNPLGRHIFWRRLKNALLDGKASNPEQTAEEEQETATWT
In words: Inhibition of TLR4 in BALB/c mouse BMDM assessed as downregulation of LPS-stimulated IL-6 level at 5 ug/ml preincubated for 18 hrs followed by LPS challenge measured after 24 hrs by ELISA relative to control. In a few lines: (§1)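 BALB/c male bone marrow macrophages were differentiated 7 days with L929 supernatant (≥99% CD11b+/F4/80+). Cells were plated at 2 × 10^5/well in triplicate, rested overnight, and given compounds at 5 μg/mL for 18 h. They were then stimulated with 100 ng/mL S. minnesota LPS, 10 ng/mL Pam3CSK4 (BLP) or 0.01 μM CpG for 24 h. Supernatant IL-12p40 and IL-6 were measured by ELISA (sensitivity 16 pg/mL).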

The target in assay [2] is T2, Toll-like receptor 9 (Mus musculus) (UniProt Q9EQU3).
T2 sequence (whole entry): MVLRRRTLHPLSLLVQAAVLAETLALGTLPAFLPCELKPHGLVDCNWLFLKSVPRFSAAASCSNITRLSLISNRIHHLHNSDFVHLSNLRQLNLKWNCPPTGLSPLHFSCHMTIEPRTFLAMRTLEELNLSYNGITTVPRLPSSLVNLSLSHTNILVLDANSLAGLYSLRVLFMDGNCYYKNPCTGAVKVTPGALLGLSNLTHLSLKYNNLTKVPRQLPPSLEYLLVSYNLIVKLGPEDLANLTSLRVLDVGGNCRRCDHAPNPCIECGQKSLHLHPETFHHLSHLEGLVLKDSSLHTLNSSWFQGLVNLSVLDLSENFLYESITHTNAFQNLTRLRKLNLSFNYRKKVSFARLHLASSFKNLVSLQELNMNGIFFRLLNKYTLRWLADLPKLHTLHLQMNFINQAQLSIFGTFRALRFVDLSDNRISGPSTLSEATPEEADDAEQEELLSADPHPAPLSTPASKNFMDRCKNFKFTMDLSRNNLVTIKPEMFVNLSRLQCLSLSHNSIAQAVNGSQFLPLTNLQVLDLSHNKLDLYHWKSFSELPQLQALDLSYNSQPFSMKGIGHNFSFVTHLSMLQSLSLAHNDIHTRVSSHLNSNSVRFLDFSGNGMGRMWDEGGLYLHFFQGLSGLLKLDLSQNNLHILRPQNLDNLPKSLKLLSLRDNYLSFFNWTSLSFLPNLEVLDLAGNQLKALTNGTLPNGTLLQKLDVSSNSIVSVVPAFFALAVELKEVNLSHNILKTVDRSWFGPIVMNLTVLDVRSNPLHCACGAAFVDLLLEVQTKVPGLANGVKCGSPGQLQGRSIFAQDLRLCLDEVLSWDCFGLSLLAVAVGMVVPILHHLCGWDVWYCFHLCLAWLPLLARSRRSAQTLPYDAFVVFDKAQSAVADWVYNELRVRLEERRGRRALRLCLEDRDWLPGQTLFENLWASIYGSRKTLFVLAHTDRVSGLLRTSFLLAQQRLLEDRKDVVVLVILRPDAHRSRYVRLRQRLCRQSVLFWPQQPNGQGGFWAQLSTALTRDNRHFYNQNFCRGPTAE
In words: Inhibition of TLR9 in BALB/c mouse BMDM assessed as downregulation of CpG-stimulated IL-12p40 level at 5 ug/ml preincubated for 18 hrs followed by CpG challenge measured after 24 hrs by ELISA relative to control. In short, it runs like this:
as §1
A general note: In an ELISA, binding on a coated surface is turned into a signal by an enzyme label.

The target in assay [3] is T2, Toll-like receptor 9 (Mus musculus). Kind of assay: Inhibition of TLR9-mediated NFkappaB p65 activation in CpG-stimulated BALB/c mouse BMDM at 5 ug/ml preincubated for 18 hrs followed by CpG challenge measured after 1 hr by TransAM ELISA. In a few lines: (§2)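 Bone marrow macrophages (4 × 10^6/well) had their medium changed after 24 h, were pretreated with compounds at 5 μg/mL for 18 h, then stimulated for 1 h with 100 ng/mL LPS, 10 ng/mL BLP or 1 μM CpG. Activated NFκB p65 in nuclear extracts was measured by TransAM ELISA in duplicate.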

Assay [4] shares this target. In words: Inhibition of TLR9 in BALB/c mouse BMDM assessed as downregulation of CpG-stimulated IL-6 level at 5 ug/ml preincubated for 18 hrs followed by CpG challenge measured after 24 hrs by ELISA relative to control. In short, it runs like this:
as §1

Assay [5] deals with T3, TLR2/TLR6 (Mus musculus) (UniProt Q9QUN7+Q9EPW9). Kind of assay: Inhibition of TLR2/6-mediated NFkappaB p65 activation in BLP-stimulated BALB/c mouse BMDM at 5 ug/ml preincubated for 18 hrs followed by BLP challenge measured after 1 hr by TransAM ELISA. It counts as protein-complex assay. In short, it runs like this: as §2
Assay [6] concerns the target T3, TLR2/TLR6 (Mus musculus). Kind of assay: Inhibition of TLR2/6 in BALB/c mouse BMDM assessed as downregulation of BLP-stimulated IL-6 level at 5 ug/ml preincubated for 18 hrs followed by BLP challenge measured after 24 hrs by ELISA relative to control. In kind it is protein-complex assay. In a few lines:
as §1

Assay [7] addresses T3, TLR2/TLR6 (Mus musculus). Kind of assay: Inhibition of TLR2/6 in BALB/c mouse BMDM assessed as downregulation of BLP-stimulated IL-12p40 level at 5 ug/ml preincubated for 18 hrs followed by BLP challenge measured after 24 hrs by ELISA relative to control. It counts as protein-complex assay. In short, it runs like this:
as §1

Assay [8] addresses T1, Toll-like receptor 4 (Mus musculus). Kind of assay: Inhibition of TLR4 in BALB/c mouse BMDM assessed as downregulation of LPS-stimulated IL-12p40 level at 5 ug/ml preincubated for 18 hrs followed by LPS challenge measured after 24 hrs by ELISA relative to control. In short, it runs like this: as §1
For assay [9] the target is unchanged. In words: Inhibition of TLR4-mediated NFkappaB p65 activation in LPS-stimulated BALB/c mouse BMDM at 5 ug/ml preincubated for 18 hrs followed by LPS challenge measured after 1 hr by TransAM ELISA. In short, it runs like this:
as §2

The values below come from ChEMBL document CHEMBL3108700, “Designing anti-inflammatory drugs from parasitic worms: a synthetic small molecule analogue of the Acanthocheilonema viteae product ES-62 prevents development of collagen-induced arthritis” (J Med Chem, 2013).

Calls of active or inactive are those of the source.

Take `CN(C)CCS(=O)(=O)NCc1ccc([N+](=O)[O-])cc1`: the inhibition entry in [1], in [2], in assay [4], in assay [6] and in assay [7] was “Active” in each case. Besides, the inhibition entry in [3], in assay [5], in assay [8] and in [9] was “inactive” in each case.
On to `O=C(CCN1CCOCC1)NCc1cccc2cnccc12`, for which the inhibition entry in assay [1], in assay [2], in [4], in assay [6] and in assay [8] was “inactive” throughout. Further, in assay [7], the inhibition result was “Active”.
For `O=S(=O)(CCN1CCOCC1)Nc1ccccc1`, the inhibition entry in assay [1], in assay [2], in assay [4], in assay [6], in assay [7] and in [8] was “inactive” each time.
Turning to `O=S(=O)(CCN1CCCC1)Cc1cccc(F)c1`, the inhibition result in [1], in [2], in assay [4], in assay [6] and in assay [8] was “inactive” throughout. In [7], the inhibition entry is “Active”.
For `O=[N+]([O-])c1ccc(CNS(=O)(=O)CCN2CCCC2)cc1`, the inhibition result in assay [1], in assay [2], in assay [4], in assay [6], in assay [7] and in assay [8] was “inactive” throughout.
For `Cc1ccc(CS(=O)(=O)CC[N+](C)(C)C)cc1`, the inhibition entry in assay [1] and in assay [6] was “inactive” in each case. The inhibition result in assay [2], in assay [4], in [7] and in [8] was “Active” each time.
Consider `Cc1ccc(CP(=O)(O)OCCCN(C)C)cc1`, for which the inhibition entry in [1], in [2], in [4], in assay [6], in assay [7] and in [8] was “inactive” each time.
